Measured values from ChEMBL document CHEMBL4680178, “Design, synthesis and biological evaluation of new ganglioside GM3 analogues as potential agents for cancer therapy” (Eur J Med Chem, 2020).
The source made the active and inactive calls. The calls are words filed in the database; no cut-off is given here.

How the values were obtained:
Type in all cases: functional, cell-based
K562 = test: Antiproliferative activity against human K562 cells assessed as inhibition of cell growth after 48 hrs by MTT assay; settings: K562, 48 h
Summary of the method: (§1)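 Cells grown in RPMI-1640 with 10% heat-inactivated FBS at 37 °C, 5% CO2, seeded at 8×10^3/well, treated 48 h with compound at 20, 200, 400, 1000 μM or DMSO vehicle. MTT (5 mg/mL solution) added for 4 h at 37 °C; absorbance read at 570 nm. IC50 from three independent experiments, mean ± SD.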

B16-F10 = test: Antimigratory activity against mouse B16-F10 cells assessed as inhibition of cell migration at 6.25 to 25 uM measured after 24 hrs by scratch wound healing assay; settings: dose 6.25-25 µM
Summary of the method: (§2)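 Near-confluent monolayers (1.5×10^5 cells per well, RPMI-1640 + 10% FBS) scratched with a pipette tip, washed twice with serum-free RPMI-1640, then exposed to compound in fresh FBS-containing medium (DMSO solvent control) for 24 h. Wounds photographed by inverted microscopy; migration expressed as wound width at 24 h / wound width at 0 h (%). Triplicate.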

B16 = test: Antimigratory activity against mouse B16 cells assessed as inhibition of cell migration at 6.25 to 25 uM measured after 24 hrs by scratch wound healing assay; settings: dose 6.25-25 µM; summary of the method: as §2
HCT-116 = test: Antiproliferative activity against human HCT-116 cells assessed as inhibition of cell growth after 48 hrs by MTT assay; settings: HCT-116, 48 h; summary of the method: as §1

| IC50 (K562) [µM] | IC50 (HCT-116) [µM] | SMILES | inhibition (B16-F10) | inhibition (B16) |
| --- | --- | --- | --- | --- |
| 149 | 150 | CCCCCCCCCCCCC/C=C/[C@@H](O)[C@@H](N)CO[C@@H]1O[C@H](CO)[C@@H](O[C@@H]2O[C@H](CO[C@]3(C(=O)O)C[C@H](O)[C@@H](NC(C)=O)[C@H]([C@H](O)[C@H](O)CO)O3)[C@H](O)[C@H](O)[C@H]2O)[C@H](O)[C@H]1O | Active | Active |
| 201 | 201 | CCCCCCCCCCCCC/C=C/[C@@H](O)[C@H](CO[C@@H]1O[C@H](CO)[C@@H](O[C@@H]2O[C@H](CO[C@]3(C(=O)O)C[C@H](O)[C@@H](NC(C)=O)[C@H]([C@H](O)[C@H](O)CO)O3)[C@H](O)[C@H](O)[C@H]2O)[C@H](O)[C@H]1O)NC(=O)CCCCCCCCCCCCCCCCC | Active | Active |
